IC50, inhibition and EC50 data for 37 compounds are collected here from ChEMBL document CHEMBL3352515, “Design, synthesis, antiviral and cytostatic activity of ω-(1H-1,2,3-triazol-1-yl)(polyhydroxy)alkylphosphonates as acyclic nucleotide analogues” (Bioorg Med Chem, 2014).

The subject of test [1] is L1210. As to the kind of experiment: Cytostatic activity against mouse L1210 cells assessed as inhibition of proliferation after 48 hrs by Coulter cell counting method. The class given is functional, cell-based. Particulars: L1210, 48 h. An outline of the steps: (§1)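 (5–7.5) × 10⁴ tumor cells per well were exposed to test compound at 37 °C in humidified CO₂. Incubation ran 48 h for L1210 and 72 h for CEM and HeLa. Cells were then counted in a Coulter counter. IC₅₀ is the concentration that inhibits cell proliferation by 50%.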

Test [2] concerns CCRF-CEM. As to the kind of experiment: Cytostatic activity against human CEM cells assessed as inhibition of proliferation after 72 hrs by Coulter cell counting method. The class given is functional, cell-based. An outline of the steps:
as §1

For test [3], the system named is HeLa. As to the kind of experiment: Cytostatic activity against human HeLa cells assessed as inhibition of proliferation after 72 hrs by Coulter cell counting method. The class given is functional, cell-based. An outline of the steps:
as §1

Test [4] relates to Felid alphaherpesvirus 1. Kind of test: Antiviral activity against Feline herpesvirus 1 infected in HEL cells assessed as inhibition of virus-induced cytopathogenicity. The class given is functional, organism-based. An outline of the steps: (§2)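 Confluent host-cell monolayers in 96-well plates were inoculated with 100 CCID₅₀ of virus while exposed to a range of test compound concentrations. Cytopathic effect was scored once it was complete in untreated infected controls. EC₅₀ is the concentration that reduces virus-induced cytopathogenicity by 50%.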
(In general: Damage to the host cells serves as the signal in cytopathic effect assays.)

The test system of test [5] is Vesicular stomatitis virus. As to the kind of experiment: Antiviral activity against Vesicular stomatitis virus infected in HeLa cells assessed as inhibition of virus-induced cytopathogenicity. The format is functional, organism-based. An outline of the steps: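 HeLa cell monolayers (confluent) were infected with 100 CCID50 of VSV in the presence of serial compound concentrations. Viral cytopathicity was read when complete in untreated infected controls. EC50 is the concentration that reduced virus-induced cytopathogenicity by 50%.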

For test [6], the system named is Respiratory syncytial virus. As to the kind of experiment: Antiviral activity against Respiratory syncytial virus infected in HeLa cells assessed as inhibition of virus-induced cytopathogenicity. The class given is functional, organism-based. An outline of the steps:
as §2

The test system of test [7] is Human alphaherpesvirus 2. Kind of test: Antiviral activity against HSV-2 infected in HEL cells assessed as inhibition of virus-induced cytopathogenicity. The class given is functional, organism-based. In a few lines:
as §2

In test [8] the test system is Human alphaherpesvirus 1. Kind of test: Antiviral activity against HSV-1 infected in HEL cells assessed as inhibition of virus-induced cytopathogenicity. The class given is functional, organism-based. An outline of the steps:
as §2

Active and inactive are the calls of the source. The calls are words filed in the database; no cut-off is given here. Bounds are passed on as bounds.

In general, IC50 refers to the midpoint of a concentration-inhibition curve. Consider `CC1(C)O[C@@H]([C@@H](O)P(=O)(OCc2ccccc2)OCc2ccccc2)[C@@H](Cn2cc(Cn3cnc4c(N)ncnc43)nn2)O1`, for which the IC50 in test [1] was 98 µM; in test [2] it was 140 µM; in test [3] it was more than 200 µM.

For the compound `CC(=O)Nc1ccn(Cc2cn(C[C@H](OCc3ccccc3)[C@H](O)P(=O)(OCc3ccccc3)OCc3ccccc3)nn2)c(=O)n1`, the half-maximal inhibitory concentration (IC50) amounted to 96 µM in test [1], 82 µM in test [2] and 160 µM in test [3].

`Cn1c(=O)c2c(nc(Cl)n2Cc2cn(C[C@H](OCc3ccccc3)[C@H](O)P(=O)(OCc3ccccc3)OCc3ccccc3)nn2)n(C)c1=O`: the IC50 in test [1] is 22 µM; in test [2] it was 25 µM; in test [3] it was 86 µM.

As for `Cn1c(=O)c2c(ncn2Cc2cn(C[C@H]3OC(C)(C)O[C@H]3[C@@H](O)P(=O)(OCc3ccccc3)OCc3ccccc3)nn2)n(C)c1=O`, the half-maximal inhibitory concentration (IC50) in test [1], in test [2] and in test [3] was more than 200 µM in each case.

Regarding `Cn1cnc2c1c(=O)n(Cc1cn(C[C@H](OCc3ccccc3)[C@H](O)P(=O)(OCc3ccccc3)OCc3ccccc3)nn1)c(=O)n2C`, the figures for the half-maximal inhibitory concentration (IC50) in test [1], in test [2] and in test [3] were 58 µM, 68 µM and 76 µM, respectively.

For `O=c1ccn(Cc2cn(C[C@H](OCc3ccccc3)[C@H](O)P(=O)(OCc3ccccc3)OCc3ccccc3)nn2)c(=O)[nH]1`, the half-inhibitory concentration (IC50) stood at 86 µM in test [1], 91 µM in test [2] and 66 µM in test [3]. In addition, the inhibition entry in test [4] is “inactive”.

On to `O=c1ccccn1Cc1cn(C[C@H](OCc2ccccc2)[C@H](O)P(=O)(OCc2ccccc2)OCc2ccccc2)nn1`, for which the results for the IC50 in test [1], in test [2] and in test [3] were 76 µM, 101 µM and 28 µM, respectively.

`Cc1cn(Cc2cn(C[C@H]3OC(C)(C)O[C@H]3[C@@H](O)P(=O)(OCc3ccccc3)OCc3ccccc3)nn2)c(=O)[nH]c1=O`: the IC50 was 122 µM in test [1], more than 200 µM in test [2] and more than 200 µM in test [3].

For the compound `Cc1cn(Cc2cn(C[C@@H]3OC(C)(C)O[C@H]3[C@@H](O)P(=O)(OCc3ccccc3)OCc3ccccc3)nn2)c(=O)[nH]c1=O`, the half-maximal inhibitory concentration (IC50) in test [1] was 139 µM; in test [2], more than 200 µM; in test [3], 107 µM.

Turning to `O=c1ccn(Cc2cn(C[C@H](OCc3ccccc3)[C@@H](O)P(=O)(OCc3ccccc3)OCc3ccccc3)nn2)c(=O)[nH]1`, the IC50 in test [1], in test [2] and in test [3] was more than 200 µM throughout.

On to `CC(=O)c1cn(Cc2cn(C[C@H](OCc3ccccc3)[C@H](O)P(=O)(OCc3ccccc3)OCc3ccccc3)nn2)c2ccccc12`, for which the concentration for half-maximal inhibition (IC50) in test [1] was determined as 15 µM; in test [2], 16 µM; in test [3] it was 13 µM.

With `CC(=O)c1cn(Cc2cn(C[C@H](OCc3ccccc3)[C@@H](O)P(=O)(OCc3ccccc3)OCc3ccccc3)nn2)c2ccccc12`, the 50% inhibitory concentration (IC50) in test [1], in test [2] and in test [3] was more than 200 µM throughout.

Consider `Cn1cnc2c1c(=O)n(Cc1cn(C[C@H](OCc3ccccc3)[C@@H](O)P(=O)(OCc3ccccc3)OCc3ccccc3)nn1)c(=O)n2C`, for which the 50% inhibitory concentration (IC50) worked out at 71 µM in test [1], 82 µM in test [2] and 78 µM in test [3].

For the compound `Cc1cn(Cc2cn(C[C@H](OCc3ccccc3)[C@H](O)P(=O)(OCc3ccccc3)OCc3ccccc3)nn2)c(=O)[nH]c1=O`, the 50% inhibitory concentration (IC50) in test [1] was 85 µM; in test [2] it was 83 µM; in test [3], 64 µM.

Consider `Nc1ncnc2c1ncn2Cc1cn(C[C@H](OCc2ccccc2)[C@@H](O)P(=O)(OCc2ccccc2)OCc2ccccc2)nn1`, for which the half-inhibitory concentration (IC50) was determined as 66 µM in test [1], 78 µM in test [2] and 81 µM in test [3].

In the case of `CC1(C)O[C@@H]([C@@H](O)P(=O)(OCc2ccccc2)OCc2ccccc2)[C@@H](Cn2cc(Cn3ccc(=O)[nH]c3=O)nn2)O1`, the IC50 in test [1], in test [2] and in test [3] was more than 200 µM each time.

`O=C(c1ccccc1)n1c(=O)c2ccccc2n(Cc2cn(C[C@H](OCc3ccccc3)[C@@H](O)P(=O)(OCc3ccccc3)OCc3ccccc3)nn2)c1=O`: the inhibition result in test [5] and in test [6] was “inactive” each time. Moreover, the IC50 was 4.1 µM in test [1], 4.7 µM in test [2] and 7.1 µM in test [3].

In the case of `CC1(C)O[C@@H]([C@@H](O)P(=O)(OCc2ccccc2)OCc2ccccc2)[C@H](Cn2cc(Cn3ccc(=O)[nH]c3=O)nn2)O1`, the figures for the concentration for half-maximal inhibition (IC50) in test [1], in test [2] and in test [3] were more than 200 µM, more than 200 µM and 118 µM, respectively.

As for `Cn1c(=O)c2c(ncn2Cc2cn(C[C@H](OCc3ccccc3)[C@H](O)P(=O)(OCc3ccccc3)OCc3ccccc3)nn2)n(C)c1=O`, the IC50 in test [1] came to 56 µM; in test [2] it was 72 µM; in test [3], 83 µM.

In the case of `Nc1ncnc2c1ncn2Cc1cn(C[C@H](OCc2ccccc2)[C@H](O)P(=O)(OCc2ccccc2)OCc2ccccc2)nn1`, the IC50 in test [1] was determined as 46 µM; in test [2] it was 76 µM; in test [3], 80 µM.

In general, EC50 refers to the concentration that produces a half-maximal response. On to `CCOP(=O)(CCCn1cc(Cn2c(=O)n(C(=O)c3ccccc3)c(=O)c3ccccc32)nn1)OCC`, for which the EC50 in test [4] (Felid alphaherpesvirus 1, HEL) came out at 24 µM.

For `CC(=O)Nc1ccn(Cc2cn(C[C@H]3OC(C)(C)O[C@H]3[C@@H](O)P(=O)(OCc3ccccc3)OCc3ccccc3)nn2)c(=O)n1`, the 50% inhibitory concentration (IC50) in test [1], in test [2] and in test [3] was more than 200 µM throughout.

For `CC(=O)Nc1ccn(Cc2cn(C[C@H](OCc3ccccc3)[C@@H](O)P(=O)(OCc3ccccc3)OCc3ccccc3)nn2)c(=O)n1`, the IC50 in test [1] was 153 µM; in test [2], 169 µM; in test [3] it was more than 200 µM.

Take `Cn1c(=O)c2c(ncn2Cc2cn(C[C@H](OCc3ccccc3)[C@@H](O)P(=O)(OCc3ccccc3)OCc3ccccc3)nn2)n(C)c1=O`: the 50% inhibitory concentration (IC50) in test [1] is 71 µM; in test [2], 71 µM; in test [3], 79 µM.

As to `Cn1c(=O)c2c(nc(Cl)n2Cc2cn(C[C@H](OCc3ccccc3)[C@@H](O)P(=O)(OCc3ccccc3)OCc3ccccc3)nn2)n(C)c1=O`, the IC50 in test [1] is 70 µM; in test [2], 27 µM; in test [3] it was more than 200 µM.

For `Cn1cnc2c1c(=O)n(Cc1cn(C[C@@H]3OC(C)(C)O[C@H]3[C@@H](O)P(=O)(OCc3ccccc3)OCc3ccccc3)nn1)c(=O)n2C`, the 50% inhibitory concentration (IC50) was 145 µM in test [1], 142 µM in test [2] and more than 200 µM in test [3].

With `O=C(c1ccccc1)n1c(=O)ccn(Cc2cn(C[C@H](OCc3ccccc3)[C@H](O)P(=O)(OCc3ccccc3)OCc3ccccc3)nn2)c1=O`, the inhibition entry in test [7] and in test [8] was “inactive” in each case. Moreover, the concentration for half-maximal inhibition (IC50) was found to be 21 µM in test [1], 21 µM in test [2] and 57 µM in test [3].

`O=c1cnn(Cc2cn(C[C@H](OCc3ccccc3)[C@H](O)P(=O)(OCc3ccccc3)OCc3ccccc3)nn2)c(=O)[nH]1`: the results for the IC50 in test [1], in test [2] and in test [3] were 71 µM, 81 µM and 122 µM, respectively.

For the compound `Cc1cn(Cc2cn(C[C@H](O)[C@@H](O)P(=O)(O)O)nn2)c(=O)[nH]c1=O`, the IC50 in test [1], in test [2] and in test [3] was more than 200 µM in each case.

Turning to `CC1(C)O[C@@H]([C@@H](O)P(=O)(OCc2ccccc2)OCc2ccccc2)[C@H](Cn2cc(Cn3cnc4c(N)ncnc43)nn2)O1`, the 50% inhibitory concentration (IC50) in test [1] and in test [2] was more than 200 µM in each case.

As for `Cn1cnc2c1c(=O)n(Cc1cn(C[C@H]3OC(C)(C)O[C@H]3[C@@H](O)P(=O)(OCc3ccccc3)OCc3ccccc3)nn1)c(=O)n2C`, the IC50 is 86 µM in test [1], 115 µM in test [2] and more than 200 µM in test [3].

`O=C(c1ccccc1)n1c(=O)ccn(Cc2cn(C[C@H](O)[C@@H](O)P(=O)(O)O)nn2)c1=O`: the half-inhibitory concentration (IC50) in test [1], in test [2] and in test [3] was more than 200 µM each time.

For `Cn1c(=O)c2c(nc(Cl)n2Cc2cn(C[C@@H]3OC(C)(C)O[C@H]3[C@@H](O)P(=O)(OCc3ccccc3)OCc3ccccc3)nn2)n(C)c1=O`, the concentration for half-maximal inhibition (IC50) in test [1], in test [2] and in test [3] was more than 200 µM throughout.

On to `O=C(c1ccccc1)n1c(=O)ccn(Cc2cn(C[C@H](OCc3ccccc3)[C@@H](O)P(=O)(OCc3ccccc3)OCc3ccccc3)nn2)c1=O`, for which the half-maximal effective concentration (EC50) was 9 µM in test [5] and 12 µM in test [6] (human respiratory syncytial virus). The IC50 in test [1] was 26 µM; in test [2] it was 21 µM; in test [3] it was 76 µM.

Turning to `NC(=O)c1ncn([C@@H]2O[C@H](CO)[C@@H](O)[C@H]2O)n1` [RIBAVIRIN], the EC50 in test [5] stood at 17 µM.

Consider `CC(=O)Nc1ccn(Cc2cn(C[C@@H]3OC(C)(C)O[C@H]3[C@@H](O)P(=O)(OCc3ccccc3)OCc3ccccc3)nn2)c(=O)n1`, for which the IC50 in test [1], in test [2] and in test [3] was more than 200 µM throughout.

On to `O=c1ccccn1Cc1cn(C[C@H](OCc2ccccc2)[C@@H](O)P(=O)(OCc2ccccc2)OCc2ccccc2)nn1`, for which the IC50 in test [1] came out at 63 µM; in test [2] it was 90 µM; in test [3], 45 µM.
